Results as given in ChEMBL document CHEMBL3739379, “Anti-Candida activity and cytotoxicity of a large library of new N-substituted-1,3-thiazolidin-4-one derivatives” (Eur J Med Chem, 2016).
Converted amounts (≈) assume the structure as drawn.

Key:
Type in all cases: functional
[1] = tested on: Candida parapsilosis; assay: Antifungal activity against Candida parapsilosis clinical isolate after 24 hrs by sabouraud dextrose broth based microdilution method; conditions: Lodderomyces parapsilosis
How it was run: (§1)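 Clinical isolates identified by conventional methods and subcultured for purity. Broth microdilution per NCCLS in Sabouraud dextrose broth; compounds dissolved in DMSO and serially diluted; inoculum 10^3/mL. Controls: fungi without compound, medium only. Incubated 24 h at 37 °C. MIC is the lowest concentration with complete growth inhibition by unaided eye. Values are geometric means over isolates per species.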

[2] = tested on: Klebsiella oxytoca; assay: Antibacterial activity against Klebsiella oxytoca after 18 to 22 hrs by broth microdilution method
How it was run: (§2)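 Broth microdilution per NCCLS in Mueller-Hinton II broth; isolates subcultured for purity. Compounds dissolved in DMSO, serial dilutions 256 to 0.5 µg/mL; inoculum 10^5/mL. Controls: organism without compound, medium only. Incubation 18 to 22 h at 35 °C. MIC is the lowest concentration giving complete growth inhibition, read by unaided eye.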

[3] = tested on: Pichia kudriavzevii; assay: Antifungal activity against Candida krusei clinical isolate after 24 hrs by sabouraud dextrose broth based microdilution method; how it was run: as §1
[4] = tested on: Enterococcus faecalis; assay: Antibacterial activity against […] faecalis after 18 to 22 hrs by broth microdilution method; how it was run: as §2
[5] = tested on: Staphylococcus warneri; assay: Antibacterial activity against Staphylococcus warneri after 18 to 22 hrs by broth microdilution method; how it was run: as §2
[6] = tested on: Escherichia coli; assay: Antibacterial activity against Escherichia coli at after 18 to 22 hrs by broth microdilution method; how it was run: as §2
[7] = tested on: Candida albicans; assay: Antifungal activity against Candida albicans clinical isolate after 24 hrs by sabouraud dextrose broth based microdilution method; how it was run: as §1
[8] = tested on: Staphylococcus haemolyticus; assay: Antibacterial activity against Staphylococcus haemolyticus after 18 to 22 hrs by broth microdilution method; how it was run: as §2
[9] = tested on: Enterobacter sp.; assay: Antibacterial activity against Enterobacter sp. after 18 to 22 hrs by broth microdilution method; how it was run: as §2
[10] = tested on: Staphylococcus aureus; assay: Antibacterial activity against Staphylococcus aureus after 18 to 22 hrs by broth microdilution method; how it was run: as §2
[11] = tested on: [Candida] sake; assay: Antifungal activity against Candida sake clinical isolate after 24 hrs by sabouraud dextrose broth based microdilution method; conditions: Fermentozyma sake; how it was run: as §1
[12] = tested on: Candida tropicalis; assay: Antifungal activity against Candida tropicalis clinical isolate after 24 hrs by sabouraud dextrose broth based microdilution method; how it was run: as §1
[13] = tested on: Nakaseomyces glabratus; assay: Antifungal activity against Candida glabrata clinical isolate after 24 hrs by sabouraud dextrose broth based microdilution method; how it was run: as §1
[14] = tested on: Proteus mirabilis; assay: Antibacterial activity against Proteus mirabilis after 18 to 22 hrs by broth microdilution method; how it was run: as §2

Row | MIC [1] [µg/mL] | MIC [2] [µg/mL] | MIC [3] [µg/mL] | MIC [4] [µg/mL] | MIC [5] [µg/mL] | MIC [6] [µg/mL] | MIC [7] [µg/mL] | MIC [9] [µg/mL] | MIC [10] [µg/mL] | MIC [11] [µg/mL] | MIC [12] [µg/mL] | MIC [13] [µg/mL] | MIC [14] [µg/mL] | SMILES | MIC [8] [µg/mL]
1 | 8 (≈ 23.1 µM) | > 256 | 16 (≈ 46.2 µM) | > 256 | > 256 | > 256 | 8 (≈ 23.1 µM) | > 256 | > 256 | 16 (≈ 46.2 µM) | 8 (≈ 23.1 µM) | 32 (≈ 92.4 µM) | > 256 | O=C1CS/C(=N\N=C2CCCCC2)N1Cc1ccc([N+](=O)[O-])cc1 | > 256
2 | 256 (≈ 680 µM) | > 256 | 128 (≈ 340 µM) | > 256 | > 256 | > 256 | 4 (≈ 10.6 µM) | > 256 | > 256 | 256 (≈ 680 µM) | 128 (≈ 340 µM) | 2 (≈ 5.31 µM) | > 256 | CCCCCC/C(C)=N/N=C1\SCC(=O)N1Cc1ccc([N+](=O)[O-])cc1 | > 256
3 | 16 (≈ 40.2 µM) | > 256 | 8 (≈ 20.1 µM) | > 256 | > 256 | > 256 | 256 (≈ 643 µM) | > 256 | > 256 | 16 (≈ 40.2 µM) | 16 (≈ 40.2 µM) | 32 (≈ 80.3 µM) | > 256 | O=C1CS/C(=N\N=C\c2ccc3c(c2)OCO3)N1Cc1ccc([N+](=O)[O-])cc1 | > 256
4 | 8 (≈ 22.2 µM) | > 256 | 8 (≈ 22.2 µM) | > 256 | > 256 | > 256 | 32 (≈ 88.8 µM) | > 256 | > 256 | 4 (≈ 11.1 µM) | 32 (≈ 88.8 µM) | 16 (≈ 44.4 µM) | > 256 | CC1CCC(=N/N=C2\SCC(=O)N2Cc2ccc([N+](=O)[O-])cc2)CC1 (stereo not drawn) | > 256
5 | 8 (≈ 22.3 µM) | > 256 | 4 (≈ 11.2 µM) | > 256 | > 256 | > 256 | 32 (≈ 89.3 µM) | > 256 | > 256 | 8 (≈ 22.3 µM) | 16 (≈ 44.6 µM) | 32 (≈ 89.3 µM) | > 256 | C/C(=N\N=C1/SCC(=O)N1Cc1ccc([N+](=O)[O-])cc1)c1ccco1 | > 256
6 | 4 (≈ 10.8 µM) | > 256 | 32 (≈ 86.6 µM) | > 256 | > 256 | > 256 | 4 (≈ 10.8 µM) | > 256 | > 256 | 4 (≈ 10.8 µM) | 4 (≈ 10.8 µM) | 32 (≈ 86.6 µM) | > 256 | C/C(=N\N=C1/SCC(=O)N1Cc1ccc([N+](=O)[O-])cc1)c1ccccn1 | > 256
7 | 16 (≈ 44.4 µM) | > 256 | 2 (≈ 5.55 µM) | > 256 | > 256 | > 256 | 16 (≈ 44.4 µM) | > 256 | > 256 | 4 (≈ 11.1 µM) | 4 (≈ 11.1 µM) | 32 (≈ 88.8 µM) | > 256 | CC1CCCC/C1=N\N=C1/SCC(=O)N1Cc1ccc([N+](=O)[O-])cc1 (stereo not drawn) | > 256
8 | 4 (≈ 10.9 µM) | > 256 | 8 (≈ 21.7 µM) | > 256 | > 256 | > 256 | 4 (≈ 10.9 µM) | > 256 | > 256 | 2 (≈ 5.43 µM) | 2 (≈ 5.43 µM) | 32 (≈ 86.9 µM) | > 256 | C/C(=N\N=C1/SCC(=O)N1Cc1ccc([N+](=O)[O-])cc1)c1ccccc1 | > 256
9 | 64 (≈ 185 µM) | > 256 | 256 (≈ 739 µM) | > 256 | > 256 | > 256 | 2 (≈ 5.77 µM) | > 256 | > 256 | 256 (≈ 739 µM) | 128 (≈ 370 µM) | 16 (≈ 46.2 µM) | > 256 | CC1CC/C(=N\N=C2/SCC(=O)N2Cc2ccc([N+](=O)[O-])cc2)C1 (stereo not drawn) | > 256
10 | 8 (≈ 23.1 µM) | > 256 | 2 (≈ 5.77 µM) | > 256 | > 256 | > 256 | 4 (≈ 11.5 µM) | > 256 | > 256 | 2 (≈ 5.77 µM) | 2 (≈ 5.77 µM) | 16 (≈ 46.2 µM) | > 256 | CC1CCC/C1=N\N=C1/SCC(=O)N1Cc1ccc([N+](=O)[O-])cc1 (stereo not drawn) | > 256
11 | 8 (≈ 22.2 µM) | > 256 | 4 (≈ 11.1 µM) | > 256 | > 256 | > 256 | 128 (≈ 355 µM) | > 256 | > 256 | 4 (≈ 11.1 µM) | 16 (≈ 44.4 µM) | 32 (≈ 88.8 µM) | > 256 | O=C1CS/C(=N\N=C2CCCCCC2)N1Cc1ccc([N+](=O)[O-])cc1 | > 256
12 | 2 (≈ 5.34 µM) | > 256 | 2 (≈ 5.34 µM) | > 256 | > 256 | > 256 | 8 (≈ 21.4 µM) | > 256 | > 256 | 8 (≈ 21.4 µM) | 4 (≈ 10.7 µM) | 2 (≈ 5.34 µM) | > 256 | C/C(=N\N=C1/SCC(=O)N1Cc1ccc([N+](=O)[O-])cc1)c1cccs1 | > 256
13 | 32 (≈ 85.5 µM) | > 256 | 2 (≈ 5.34 µM) | > 256 | > 256 | > 256 | 4 (≈ 10.7 µM) | > 256 | > 256 | 32 (≈ 85.5 µM) | 32 (≈ 85.5 µM) | 16 (≈ 42.7 µM) | > 256 | C/C(=N\N=C1/SCC(=O)N1Cc1ccc([N+](=O)[O-])cc1)C1CCCCC1 | > 256
14 | 16 (≈ 44.1 µM) | > 256 | 16 (≈ 44.1 µM) | > 256 | > 256 | > 256 | 2 (≈ 5.52 µM) | > 256 | > 256 | 2 (≈ 5.52 µM) | 2 (≈ 5.52 µM) | 8 (≈ 22.1 µM) | > 256 | CCCC/C(CC)=N/N=C1\SCC(=O)N1Cc1ccc([N+](=O)[O-])cc1 | > 256
15 | 16 (≈ 46.5 µM) | > 256 | 16 (≈ 46.5 µM) | > 256 | > 256 | > 256 | 4 (≈ 11.6 µM) | > 256 | > 256 | 2 (≈ 5.81 µM) | 2 (≈ 5.81 µM) | 8 (≈ 23.2 µM) | > 256 | O=C1CS/C(=N\N=C\c2ccco2)N1Cc1ccc([N+](=O)[O-])cc1 | > 256
16 | 32 (≈ 90 µM) | > 256 | 128 (≈ 360 µM) | > 256 | > 256 | > 256 | 256 (≈ 720 µM) | > 256 | > 256 | 32 (≈ 90 µM) | 256 (≈ 720 µM) | 32 (≈ 90 µM) | > 256 | O=C1CS/C(=N\N=C\c2cccnc2)N1Cc1ccc([N+](=O)[O-])cc1 | > 256
17 | 16 (≈ 42.7 µM) | > 256 | 16 (≈ 42.7 µM) | > 256 | > 256 | > 256 | 4 (≈ 10.7 µM) | > 256 | > 256 | 16 (≈ 42.7 µM) | 8 (≈ 21.4 µM) | 16 (≈ 42.7 µM) | > 256 | O=C1CS/C(=N\N=C2CCCCCCC2)N1Cc1ccc([N+](=O)[O-])cc1 | > 256
